Data from ChEMBL document CHEMBL1157304, “Sesquiterpene lactones from Inula britannica and their cytotoxic and apoptotic effects on human cancer cell lines” (J Nat Prod, 2006).

Key:
[1] = test system: HT-29; test: Induction of apoptosis in human HT29 cells at 25 uM after 24 hrs by FACS; assay type: functional
Summary of the method: (§1)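 2 × 10^5 cells plated in 60 mm dishes and incubated 24 h, then treated for 24 h with compound in DMSO. Cells harvested, washed in PBS and fixed overnight in ice-cold ethanol at −20 °C. Pellets held 30 min at 37 °C in 0.5% Triton X-100/PBS with 0.5 μg/mL RNase. Propidium iodide (50 μg/mL) added, 30 min on ice. Sub-G1 fraction read by FACScan flow cytometry. n=3, mean ± SE.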

[2] = test system: AGS; test: Induction of apoptosis in human AGS cells at 25 uM after 24 hrs by FACS; assay type: functional; summary of the method: as §1
[3] = test system: COLO 205; test: Cytotoxicity against human COLO205 cells after 24 hrs by trypan blue exclusion assay; assay type: functional, cell-based; details: COLO 205, 24 h
Summary of the method: (§2)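 Cells grown at 37 °C, 5% CO2; RPMI for COLO 205, HT-29 and HL-60, DMEM/F12 for AGS, each with 10% heat-inactivated FBS, penicillin/streptomycin and 2 mM L-glutamine. Compounds in DMSO (vehicle control 0.01% DMSO) tested at 5–100 μM for 24 h. Cells diluted 1:1 with 0.5% trypan blue. Unstained cells counted by hemocytometer and expressed as % viable. Three samples per group, mean ± SE.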

[4] = test system: HL-60; test: Induction of apoptosis in human HL60 cells at 50 uM after 24 hrs by FACS; assay type: functional; summary of the method: as §1
[5] = test system: AGS; test: Induction of apoptosis in human AGS cells at 100 uM after 24 hrs by FACS; assay type: functional; summary of the method: as §1
[6] = test system: HL-60; test: Induction of apoptosis in human HL60 cells at 25 uM after 24 hrs by FACS; assay type: functional; summary of the method: as §1
[7] = test system: HT-29; test: Induction of apoptosis in human HT29 cells at 5 uM after 24 hrs by FACS; assay type: functional; summary of the method: as §1
[8] = test system: HL-60; test: Induction of apoptosis in human HL60 cells at 100 uM after 24 hrs by FACS; assay type: functional; summary of the method: as §1
[9] = test system: HL-60; test: Cytotoxicity against human HL60 cells after 24 hrs by trypan blue exclusion assay; assay type: functional, cell-based; details: HL-60, 24 h; summary of the method: as §2
[10] = test system: HT-29; test: Induction of apoptosis in human HT29 cells at 100 uM after 24 hrs by FACS; assay type: functional; summary of the method: as §1
[11] = test system: COLO 205; test: Induction of apoptosis in human COLO205 cells at 100 uM after 24 hrs by FACS; assay type: functional; summary of the method: as §1
[12] = test system: AGS; test: Induction of apoptosis in human AGS cells at 10 uM after 24 hrs by FACS; assay type: functional; summary of the method: as §1
[13] = test system: COLO 205; test: Induction of apoptosis in human COLO205 cells at 5 uM after 24 hrs by FACS; assay type: functional; summary of the method: as §1
[14] = test system: COLO 205; test: Induction of apoptosis in human COLO205 cells at 10 uM after 24 hrs by FACS; assay type: functional; summary of the method: as §1
[15] = test system: HL-60; test: Induction of apoptosis in human HL60 cells at 10 uM after 24 hrs by FACS; assay type: functional; summary of the method: as §1
[16] = test system: HT-29; test: Cytotoxicity against human HT29 cells after 24 hrs by trypan blue exclusion assay; assay type: functional, cell-based; details: HT-29, 24 h; summary of the method: as §2
[17] = test system: HL-60; test: Induction of apoptosis in human HL60 cells at 5 uM after 24 hrs by FACS; assay type: functional; summary of the method: as §1
[18] = test system: AGS; test: Induction of apoptosis in human AGS cells at 5 uM after 24 hrs by FACS; assay type: functional; summary of the method: as §1
[19] = test system: AGS; test: Cytotoxicity against human AGS cells after 24 hrs by trypan blue exclusion assay; assay type: functional, cell-based; summary of the method: as §2
[20] = test system: COLO 205; test: Induction of apoptosis in human COLO205 cells at 25 uM after 24 hrs by FACS; assay type: functional; summary of the method: as §1
[21] = test system: AGS; test: Induction of apoptosis in human AGS cells at 50 uM after 24 hrs by FACS; assay type: functional; summary of the method: as §1
[22] = test system: COLO 205; test: Induction of apoptosis in human COLO205 cells at 50 uM after 24 hrs by FACS; assay type: functional; summary of the method: as §1
[23] = test system: HT-29; test: Induction of apoptosis in human HT29 cells at 10 uM after 24 hrs by FACS; assay type: functional; summary of the method: as §1
[24] = test system: HT-29; test: Induction of apoptosis in human HT29 cells at 50 uM after 24 hrs by FACS; assay type: functional; summary of the method: as §1

| SMILES | Activity [1] [%] | Activity [2] [%] | IC50 [3] [µM] | Activity [4] [%] | Activity [5] [%] | Activity [6] [%] | Activity [7] [%] | Activity [8] [%] | IC50 [9] [µM] | Activity [10] [%] | Activity [11] [%] | Activity [12] [%] | Activity [13] [%] | Activity [14] [%] | Activity [15] [%] | IC50 [16] [µM] | Activity [17] [%] | Activity [18] [%] | IC50 [19] [µM] | Activity [20] [%] | further results |
| --- | --- | --- | --- | --- | --- | --- | --- | --- | --- | --- | --- | --- | --- | --- | --- | --- | --- | --- | --- | --- | --- |
| C=C1C(=O)O[C@@H]2CC(C)=C([C@@H](C)CCCOC(C)=O)[C@H](O)[C@H]12 | 11.68 | 14.666 | > 100 | 5.69 | 18.85 | 4.37 | 5.36 | 22.19 | > 100 | 14.87 | 35.79 | 17.28 | 13.44 | 11.32 | 7.26 | 96 | 4.05 | 15.37 | > 100 | 16.48 | Activity [21]: 14.84%; Activity [22]: 16.59%; Activity [23]: 6.81%; Activity [24]: 9.26% |
| C=C1C(=O)O[C@@H]2CC(C)=C([C@@H](C)CCCO)[C@H](OC(=O)C(C)CC)[C@H]12 (stereo partly drawn) | 3.93 | 17.76 | 58.7 | 28.6 | 27.1 | 10.53 | 4.24 | 27.05 | 47.1 | 6.4 | 36.24 | 11.38 | 5.33 | 5.86 | 5.36 | 48.1 | 6.41 | 10.89 | 31.3 | 15.2 | Activity [21]: 28.48%; Activity [22]: 27.21%; Activity [23]: 3.68%; Activity [24]: 5.16% |
| C=C1C(=O)O[C@@H]2CC(C)=C([C@@H](C)CCCOC(C)=O)[C@H](OC(C)=O)[C@H]12 | 11.5 | 11.29 | 56.7 | 27.02 | 8.12 | 21.13 | 11.19 | 22.24 | 35.3 | 20.88 | 17.82 | 5.79 | 6.94 | 8.69 | 8.67 | 76.6 | 6.14 | 7.49 | 66.4 | 26.95 | Activity [21]: 10.79%; Activity [22]: 15.44%; Activity [23]: 11.15%; Activity [24]: 13.08% |
| C=C1C(=O)O[C@H]2/C=C(\C)CC/C=C(\C)C[C@H](OC(C)=O)[C@@H]12 [ACETYL NEOBRITANNILACTONE B] | 69.7 | 9.89 | 14.7 | 97.74 | 43.11 | 95.17 | 20.38 | 98.05 | 16.2 | 82.47 | 98.66 | 7.87 | 15.47 | 34.72 | 39.71 | 57 | 22.93 | 6.16 | 5.4 | 76.87 | Activity [21]: 13.64%; Activity [22]: 96.92%; Activity [23]: 47.56%; Activity [24]: 81.43% |
| C=C1C(=O)O[C@@H]2CC(C)=C([C@@H](C)CCCO)[C@H](O)[C@H]12 [BRITANNILACTONE] | 6.49 | 10.16 | > 100 | 8.01 | 10.37 | 5.24 | 5.75 | 12.83 | > 100 | 7.55 | 28.31 | 10.37 | 11.9 | 12.28 | 5.64 | > 100 | 7.22 | 7.93 | > 100 | 12.79 | Activity [21]: 8.97%; Activity [22]: 15.54%; Activity [23]: 6.16%; Activity [24]: 6.59% |
| CC(=O)OCCC[C@H](C)C1=C[C@@H]2[C@H](C)C(=O)O[C@@H]2C[C@@]1(C)O [NEOBRITANNILACTONE A] | 5.17 | 10.57 | 97.9 | 6.63 | 9.81 | 6.19 | 3.94 | 16.31 | 85.8 | 7.73 | 25.5 | 9.83 | 4.08 | 6.51 | 6.31 | > 100 | 6.68 | 9.23 | > 100 | 4.28 | Activity [21]: 9.41%; Activity [22]: 5.44%; Activity [23]: 4.24%; Activity [24]: 4.09% |
| C=C1C(=O)O[C@H]2/C=C(\C)CC/C=C(\C)C[C@H](O)[C@@H]12 [NEOBRITANNILACTONE B] | 66.54 | 11.78 | 14.3 | 96.94 | 19.22 | 77.57 | 13.58 | 98.29 | 27.4 | 87.02 | 96.81 | 8.66 | 10.73 | 14.12 | 21.93 | 56.1 | 9.82 | 9.55 | 21.4 | 41.62 | Activity [21]: 15.95%; Activity [22]: 89.11%; Activity [23]: 24.46%; Activity [24]: 82.27% |
